Data published in ChEMBL document CHEMBL1122032, “Dopaminergic activity of substituted 6-chloro-1-phenyl-2,3,4,5-tetrahydro-1H-3-benzazepines” (J Med Chem, 1982).
Active and inactive are the calls of the source. The calls are words filed in the database; no cut-off is given here.

Tests used:
[1] = species on record: Canis familiaris; experiment: Renal vascular resistance was calculated as the ratio of the mean arterial blood pressure / mean renal blood flow; I=Inactive; format: functional, organism-based; conditions: Canis lupus familiaris
[2] = species on record: Canis familiaris; experiment: Renal blood flow was measured in dogs; I=Inactive; format: functional, organism-based; conditions: Canis lupus familiaris; Kidney
[3] = species on record: Rattus norvegicus; experiment: Adenylase cyclase activity in rat striatal membranes at the concentration of 10e-6; format: functional; conditions: Striatum, Membrane
[4] = system: Rattus norvegicus; experiment: Central dopaminergic activity for minimum concentration which produced 500 rotations at the dose of 10 mg/kg (i.p.) in 2 h; format: functional; conditions: route intraperitoneal
Outline: (§1)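 Rats with substantia nigra lesions scored for contralateral rotation after intraperitoneal dosing (routine), oral dosing for selected compounds, or intracaudal administration for intrinsic activity. RD500 and RD1000 are the minimum doses giving 500 and 1000 turns, respectively, in 2 h.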

[5] = species on record: Rattus norvegicus; experiment: Adenylase cyclase activity in rat striatal membranes at the concentration of 10e-5; format: functional; conditions: Striatum, Membrane
[6] = system: Rattus norvegicus; experiment: Central dopaminergic activity for minimum concentration which produced 500 rotations(ip) in 2 h; format: functional; outline: as §1
[7] = Selectivity ratio of Compound as ratio of ED15 relative to iliac vascular resistance(IVR) ED30; format: functional
Outline: (§2)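 Secondary renal screen in anesthetized dogs: cumulative dose-response by infusing drug at progressively increasing rates, 5 min per dose level. RVR ED15 is the average minimum cumulative dose lowering RVR by 15%; maximum effect is the average maximum % fall in RVR. Selectivity ratios are separations between RVR ED15 and doses giving 30% change in iliac vascular resistance, 20% in MABP, 20% in HR.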

[8] = Selectivity ratio of compound as ED15 relative to heart rate(HR) ED20; format: functional; outline: as §2
[9] = system: Canis familiaris; experiment: Compound was evaluated for determining renal vascular resistance(iv) in dogs; format: functional, Canis lupus familiaris; outline: as §2
[10] = Selectivity ratio of compound as ratio of ED15 relative to mean arterial blood pressure(MABP) ED20; format: functional; outline: as §2
[11] = species on record: Canis familiaris; experiment: Compound was evaluated for average maximum percent decrease in renal vascular resistance in dogs; format: functional, Canis lupus familiaris; outline: as §2
[12] = species on record: Canis familiaris; experiment: Renal blood flow was measured in dogs; Highly significant activity; format: functional, organism-based; conditions: Canis lupus familiaris; Kidney
[13] = species on record: Canis familiaris; experiment: Renal vascular resistance was calculated as the ratio of the mean arterial blood pressure / mean renal blood flow; Highly significant activity; format: functional, organism-based; conditions: Canis lupus familiaris
[14] = system: Rattus norvegicus; experiment: Central dopaminergic activity against contralateral rotation(1000) in lesioned rats(po) in 2 h; format: functional
Outline: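 Oral dosing in rats with substantia nigra lesions, scoring contralateral rotations. RD1000 is the minimum dose producing 1000 turns in 2 h.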

[15] = species on record: Canis familiaris; experiment: Renal blood flow was measured in dogs; Significant activity; format: functional, organism-based; conditions: Canis lupus familiaris; Kidney
[16] = system: Rattus norvegicus; experiment: Central dopaminergic activity for minimum concentration which produced 500 rotations at the dose of 10 mg/kg (i.p.) in 2 h; I=Inactive; format: functional, organism-based; set-up: dose 10 mg/kg; outline: as §1
[17] = species on record: Canis familiaris; experiment: Renal vascular resistance was calculated as the ratio of the mean arterial blood pressure / mean renal blood flow; Significant activity; format: functional, organism-based; conditions: Canis lupus familiaris
[18] = species on record: Rattus norvegicus; experiment: Adenylase cyclase activity in rat striatal membranes at the concentration of 10e-7; format: functional; conditions: Striatum, Membrane

SMILES	RVR [1]	RBF [2]	DA response [3]	DA response [5]	RD500 [6]	Ratio [7]	Ratio [8]	RVR ED15 [9]	Ratio [10]	Decrease RVR [11]	RBF [12]	RVR [13]	also measured
Br.CCCCN1CCc2c(cc(O)c(O)c2Cl)C(c2ccccc2)C1 (configuration not stated)	inactive	inactive	85%	90%	–	–	–	–	–	–	–	–	Contralateral turns in 2 h [4]: 611 turns/2 h
Br.Oc1cc2c(c(Cl)c1O)CCNCC2c1ccc(Cl)cc1 (configuration not stated)	inactive	inactive	52%	68%	3.4 mg/kg	–	–	–	–	–	–	–	–
Br.Oc1ccc(C2CNCCc3c2cc(O)c(O)c3Cl)cc1Br (configuration not stated)	–	–	–	–	–	15	>2995	0.002 mg/kg	>2995	26%	–	–	–
CC(=O)Oc1cc2c(c(Cl)c1OC(C)=O)CCNCC2c1ccccc1 (configuration not stated)	–	–	–	–	–	–	–	–	–	–	Highly significant activity	Significant activity	–
NCCc1ccc(O)c(O)c1 [DOPAMINE]	–	–	–	–	–	56	141	0.0027 mg/kg	113	36%	Active	Active	–
Br.CCN1CCc2c(cc(O)c(O)c2Cl)C(c2ccccc2)C1 (configuration not stated)	–	–	48%	55%	0.015 mg/kg	0.1	>6072	0.045 mg/kg	18	16%	Highly significant activity	Significant activity	RD1000 [14]: 4.9 mg/kg
Br.Oc1cc2c(c(Cl)c1O)CCNCC2c1cc(Cl)c(O)c(Cl)c1 (configuration not stated)	–	–	–	–	–	> 37	>37	0.165 mg/kg	>37	18%	–	–	RBF [15]: Significant activity; RD500 [16]: inactive; RVR [17]: Significant activity
COc1ccc(CN2CCc3c(cc(O)c(O)c3Cl)C(c3ccccc3)C2)cc1 (configuration not stated)	–	–	–	–	–	–	–	–	–	–	Highly significant activity	Significant activity	RD500 [16]: inactive
Br.CN1CCc2c(cc(O)c(O)c2Cl)C(c2cccc(Cl)c2)C1 (configuration not stated)	inactive	inactive	22%	13%	0.03 mg/kg	–	–	–	–	–	–	–	RD1000 [14]: 3.2 mg/kg
Br.Cc1ccccc1C1CNCCc2c1cc(O)c(O)c2Cl (configuration not stated)	inactive	inactive	30%	55%	–	–	–	–	–	–	–	–	Contralateral turns in 2 h [4]: 663 turns/2 h
Br.Oc1cc(C2CNCCc3c2cc(O)c(O)c3Cl)ccc1Cl (configuration not stated)	–	–	–	–	–	> 249	>249	0.061 mg/kg	>249	25%	Highly significant activity	Significant activity	RD500 [16]: inactive
Br.C=CCN1CCc2c(cc(O)c(O)c2Cl)C(c2ccccc2)C1 (configuration not stated)	–	–	–	–	0.03 mg/kg	–	–	–	–	–	Active	Active	–
Br.Oc1ccc(C2CNCCc3c2cc(O)c(O)c3Cl)cc1Cl (configuration not stated)	inactive	–	–	–	–	-1	0	0.099 mg/kg	-3	56%	–	–	RBF [15]: Significant activity; RD500 [16]: inactive
CC(=O)Oc1cc2c(c(Cl)c1OC(C)=O)CCN(C)CC2c1ccccc1.Cl (configuration not stated)	inactive	inactive	–	–	0.025 mg/kg	–	–	–	–	–	–	–	RD1000 [14]: 2.2 mg/kg
Br.Cc1ccc(C2CNCCc3c2cc(O)c(O)c3Cl)cc1 (configuration not stated)	inactive	inactive	23%	42%	–	–	–	–	–	–	–	–	Contralateral turns in 2 h [4]: 420 turns/2 h
Br.Cc1cccc(C2CNCCc3c2cc(O)c(O)c3Cl)c1 (configuration not stated)	–	–	–	94%	0.47 mg/kg	1	7	0.015 mg/kg	>6072	56%	Highly significant activity	Significant activity	DA response [18]: 76%
Br.C=CCN1CCc2c(cc(O)c(O)c2Cl)C(c2ccc(Cl)c(O)c2)C1 (configuration not stated)	–	–	–	–	–	–	>319	0.019 mg/kg	>319	39%	Highly significant activity	–	RD500 [16]: inactive; RVR [17]: Significant activity
Br.OCCN1CCc2c(cc(O)c(O)c2Cl)C(c2ccccc2)C1 (configuration not stated)	inactive	–	–	–	–	929	>6072	0.0045 mg/kg	>6072	42%	–	–	RBF [15]: Significant activity; Contralateral turns in 2 h [4]: 1310 turns/2 h
Cl.Oc1cc2c(c(Cl)c1O)CCN(Cc1ccco1)CC2c1ccccc1 (configuration not stated)	–	–	41%	82%	–	> 6070	>6072	0.2 mg/kg	>6072	26%	Highly significant activity	Significant activity	Contralateral turns in 2 h [4]: 611 turns/2 h
Br.Cc1cccc(C2CN(C)CCc3c2cc(O)c(O)c3Cl)c1 (configuration not stated)	inactive	inactive	15%	14%	0.041 mg/kg	–	–	–	–	–	–	–	RD1000 [14]: 2 mg/kg
Cl.Oc1cc2c(c(Cl)c1O)CCN(Cc1cccs1)CC2c1ccccc1 (configuration not stated)	–	–	51%	64%	0.063 mg/kg	–	–	–	–	–	–	–	RBF [15]: Significant activity; RVR [17]: Significant activity; RD1000 [14]: 5.8 mg/kg
